Measured values from ChEMBL document CHEMBL1649165, “Activity profile in vitro of micafungin against Spanish clinical isolates of common and emerging species of yeasts and molds” (2009).
≈ marks a conversion by molar mass, not a printed value.

Assays:
Type in all cases: functional
[1] = system: Pichia kudriavzevii; assay: Antimicrobial activity against Candida krusei by broth microdilution method
Procedure, shortened: (§1)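 Clinical isolates from human patients, tested by broth microdilution using the AFST-EUCAST reference procedure for fermentative yeasts. The MIC was read per that reference method.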

[2] = system: [Candida] inconspicua; assay: Antimicrobial activity against Candida inconspicua by broth microdilution method; conditions: Pichia inconspicua; procedure, shortened: as §1
[3] = system: Trichosporon inkin; assay: Antimicrobial activity against Trichosporon inkin by broth microdilution method
Procedure, shortened: (§2)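 Nonfermentative yeast clinical isolates (Rhodotorula, Trichosporon) tested by broth microdilution. The EUCAST yeast recommendations were followed strictly, with one minor modification to improve growth. MIC was read as the endpoint.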

[4] = system: Trichosporon asahii; assay: Antimicrobial activity against Trichosporon asahii by broth microdilution method; procedure, shortened: as §2
[5] = system: Rhodotorula mucilaginosa; assay: Antimicrobial activity against Rhodotorula mucilaginosa by broth microdilution method; procedure, shortened: as §2
[6] = system: Lomentospora prolificans; assay: Antimicrobial activity against Scedosporium prolificans by broth microdilution method
Procedure, shortened: (§3)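 Filamentous fungus clinical isolates tested by the AFST-EUCAST reference broth microdilution method for moulds. For echinocandins, the endpoint was the minimum effective concentration: the lowest drug concentration giving aberrant hyphal growth, read with an inverted microscope.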

[7] = system: Aspergillus fumigatus; assay: Antimicrobial activity against Aspergillus fumigatus by broth microdilution method
Procedure, shortened: (§4)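 Clinical mould isolates, tested by broth microdilution using the AFST-EUCAST reference method for filamentous fungi. For echinocandins, the endpoint was the minimum effective concentration: the lowest drug concentration giving aberrant hyphal growth, read with an inverted microscope.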

[8] = system: Aspergillus terreus; assay: Antimicrobial activity against Aspergillus terreus by broth microdilution method; procedure, shortened: as §4
[9] = system: Magnusiomyces capitatus; assay: Antimicrobial activity against Dipodascus capitatus by broth microdilution method
[10] = system: Aspergillus ochraceus; assay: Antimicrobial activity against Aspergillus ochraceus by broth microdilution method; procedure, shortened: as §4
[11] = system: Cladophialophora bantiana; assay: Antimicrobial activity against Cladophialophora bantiana by broth microdilution method; procedure, shortened: as §4
[12] = system: Trichosporon ovoides; assay: Antimicrobial activity against Trichosporon ovoides by broth microdilution method; procedure, shortened: as §2
[13] = system: Rhizopus arrhizus; assay: Antimicrobial activity against Rhizopus oryzae by broth microdilution method; procedure, shortened: as §3
[14] = system: Fusarium solani; assay: Antimicrobial activity against Fusarium solani by broth microdilution method; procedure, shortened: as §3
[15] = system: Trichosporon jirovecii; assay: Antimicrobial activity against Trichosporon jirovecii by broth microdilution method; conditions: Cutaneotrichosporon jirovecii; procedure, shortened: as §2
[16] = system: Aspergillus versicolor; assay: Antimicrobial activity against Aspergillus versicolor by broth microdilution method; procedure, shortened: as §4
[17] = system: Aspergillus glaucus; assay: Antimicrobial activity against Aspergillus glaucus by broth microdilution method; procedure, shortened: as §4
[18] = system: Scedosporium apiospermum; assay: Antimicrobial activity against Scedosporium apiospermum by broth microdilution method; procedure, shortened: as §3
[19] = system: Phialemonium curvatum; assay: Antimicrobial activity against Phialemonium curvatum by broth microdilution method; conditions: Thyridium curvatum; procedure, shortened: as §3
[20] = system: Diutina rugosa; assay: Antimicrobial activity against Candida rugosa by broth microdilution method; procedure, shortened: as §1
[21] = system: Candida albicans; assay: Antimicrobial activity against Candida albicans by broth microdilution method; procedure, shortened: as §1
[22] = system: Paecilomyces variotii; assay: Antimicrobial activity against Paecilomyces variotii by broth microdilution method; procedure, shortened: as §3
[23] = system: Ustilago; assay: Antimicrobial activity against Ustilago spp by broth microdilution method
[24] = system: Candida orthopsilosis; assay: Antimicrobial activity against Candida orthopsilosis by broth microdilution method; conditions: Lodderomyces orthopsilosis; procedure, shortened: as §1
[25] = system: Pichia norvegensis; assay: Antimicrobial activity against Candida norvegensis by broth microdilution method; procedure, shortened: as §1
[26] = system: Aspergillus nidulans; assay: Antimicrobial activity against Aspergillus nidulans by broth microdilution method; procedure, shortened: as §4
[27] = system: Trichosporon; assay: Antimicrobial activity against Trichosporon spp. by broth microdilution method; procedure, shortened: as §2
[28] = system: Fusarium equiseti; assay: Antimicrobial activity against Fusarium equiseti by broth microdilution method; procedure, shortened: as §4
[29] = system: Lecythophora hoffmannii; assay: Antimicrobial activity against Lecythophora hoffmannii by broth microdilution method; conditions: Coniochaeta hoffmannii; procedure, shortened: as §3
[30] = system: Wickerhamomyces anomalus; assay: Antimicrobial activity against Candida pelliculosa by broth microdilution method; conditions: Hansenula anomala; procedure, shortened: as §1
[31] = system: Nakaseomyces glabratus; assay: Antimicrobial activity against Candida glabrata by broth microdilution method; procedure, shortened: as §1
[32] = system: Scopulariopsis brevicaulis; assay: Antimicrobial activity against Scopulariopsis brevicaulis by broth microdilution method; procedure, shortened: as §3
[33] = system: Mucor; assay: Antimicrobial activity against Mucor spp.by broth microdilution method; procedure, shortened: as §3
[34] = system: Candida metapsilosis; assay: Antimicrobial activity against Candida metapsilosis by broth microdilution method; conditions: Lodderomyces metapsilosis; procedure, shortened: as §1
[35] = system: Geotrichum candidum; assay: Antimicrobial activity against Galactomyces geotrichum by broth microdilution method
[36] = system: Cunninghamella bertholletiae; assay: Antimicrobial activity against Cunninghamella bertholletiae by broth microdilution method; procedure, shortened: as §4
[37] = system: Alternaria alternata; assay: Antimicrobial activity against Alternaria alternata by broth microdilution method; procedure, shortened: as §4
[38] = system: Coprinellus domesticus; assay: Antimicrobial activity against Hormographiella verticillata by broth microdilution method; procedure, shortened: as §3
[39] = system: Aspergillus flavus; assay: Antimicrobial activity against Aspergillus flavus by broth microdilution method; procedure, shortened: as §4
[40] = system: Rhodotorula glutinis; assay: Antimicrobial activity against Rhodotorula glutinis by broth microdilution method; procedure, shortened: as §2
[41] = system: Clavispora lusitaniae; assay: Antimicrobial activity against Candida lusitaniae by broth microdilution method; procedure, shortened: as §1

CC[C@H](C)C[C@H](C)CCCCCCCCC(=O)N[C@H]1C[C@@H](O)[C@@H](NCCN)NC(=O)[C@@H]2[C@@H](O)CCN2C(=O)[C@H]([C@H](O)CCN)NC(=O)[C@H]([C@H](O)[C@@H](O)c2ccc(O)cc2)NC(=O)[C@@H]2C[C@@H](O)CN2C(=O)[C@H]([C@@H](C)O)NC1=O [CASPOFUNGIN]
MIC50 [1]: 0.25 µg/mL (≈ 0.229 µM)
MIC90 [1]: 0.5 µg/mL (≈ 0.457 µM)
MIC50 [2]: 0.06 µg/mL (≈ 0.0549 µM)
MIC90 [2]: 0.5 µg/mL (≈ 0.457 µM)
MIC50 [3]: > 16 µg/mL
MIC90 [3]: > 16 µg/mL
MIC50 [4]: > 16 µg/mL
MIC90 [4]: > 16 µg/mL
MIC50 [5]: > 16 µg/mL
MIC90 [5]: > 16 µg/mL
MIC50 [6]: 8 µg/mL (≈ 7.32 µM)
MIC90 [6]: > 16 µg/mL
MIC50 [7]: 0.25 µg/mL (≈ 0.229 µM)
MIC90 [7]: 0.5 µg/mL (≈ 0.457 µM)
MIC50 [8]: 1 µg/mL (≈ 0.915 µM)
MIC90 [8]: 2 µg/mL (≈ 1.83 µM)
MIC50 [9]: > 16 µg/mL
MIC90 [9]: > 16 µg/mL
MIC50 [10]: 0.12 µg/mL (≈ 0.11 µM)
MIC90 [10]: 0.5 µg/mL (≈ 0.457 µM)
MIC50 [11]: 0.25 µg/mL (≈ 0.229 µM)
MIC90 [11]: 1 µg/mL (≈ 0.915 µM)
MIC50 [12]: > 16 µg/mL
MIC90 [12]: > 16 µg/mL
MIC50 [13]: > 16 µg/mL
MIC90 [13]: > 16 µg/mL
MIC50 [14]: > 16 µg/mL
MIC90 [14]: > 16 µg/mL
MIC50 [15]: > 16 µg/mL
MIC90 [15]: > 16 µg/mL
MIC50 [16]: 0.25 µg/mL (≈ 0.229 µM)
MIC90 [16]: 2 µg/mL (≈ 1.83 µM)
MIC50 [17]: 0.12 µg/mL (≈ 0.11 µM)
MIC90 [17]: 0.5 µg/mL (≈ 0.457 µM)
MIC50 [18]: 2 µg/mL (≈ 1.83 µM)
MIC90 [18]: > 16 µg/mL
MIC50 [19]: > 16 µg/mL
MIC90 [19]: > 16 µg/mL
MIC50 [20]: 0.06 µg/mL (≈ 0.0549 µM)
MIC90 [20]: 0.5 µg/mL (≈ 0.457 µM)
MIC50 [21]: 0.06 µg/mL (≈ 0.0549 µM)
MIC90 [21]: 0.12 µg/mL (≈ 0.11 µM)
MIC50 [22]: 0.5 µg/mL (≈ 0.457 µM)
MIC90 [22]: 4 µg/mL (≈ 3.66 µM)
MIC50 [23]: > 16 µg/mL
MIC90 [23]: > 16 µg/mL
MIC50 [24]: 0.06 µg/mL (≈ 0.0549 µM)
MIC90 [24]: 0.5 µg/mL (≈ 0.457 µM)
MIC50 [25]: 0.06 µg/mL (≈ 0.0549 µM)
MIC90 [25]: 0.5 µg/mL (≈ 0.457 µM)
MIC50 [26]: 0.5 µg/mL (≈ 0.457 µM)
MIC90 [26]: > 16 µg/mL
MIC50 [27]: > 16 µg/mL
MIC90 [27]: > 16 µg/mL
MIC50 [28]: > 16 µg/mL
MIC90 [28]: > 16 µg/mL
MIC50 [29]: 0.25 µg/mL (≈ 0.229 µM)
MIC90 [29]: 1 µg/mL (≈ 0.915 µM)
MIC50 [30]: 0.06 µg/mL (≈ 0.0549 µM)
MIC90 [30]: 0.5 µg/mL (≈ 0.457 µM)
MIC50 [31]: 0.12 µg/mL (≈ 0.11 µM)
MIC90 [31]: 0.25 µg/mL (≈ 0.229 µM)
MIC50 [32]: > 16 µg/mL
MIC90 [32]: > 16 µg/mL
MIC50 [33]: > 16 µg/mL
MIC90 [33]: > 16 µg/mL
MIC50 [34]: 0.06 µg/mL (≈ 0.0549 µM)
MIC90 [34]: 0.5 µg/mL (≈ 0.457 µM)
MIC50 [35]: > 16 µg/mL
MIC90 [35]: > 16 µg/mL
MIC50 [36]: > 16 µg/mL
MIC90 [36]: > 16 µg/mL
MIC50 [37]: 4 µg/mL (≈ 3.66 µM)
MIC90 [37]: > 16 µg/mL
MIC50 [38]: > 16 µg/mL
MIC90 [38]: > 16 µg/mL
MIC50 [39]: > 16 µg/mL
MIC90 [39]: > 16 µg/mL
MIC50 [40]: > 16 µg/mL
MIC90 [40]: > 16 µg/mL
MIC50 [41]: 0.5 µg/mL (≈ 0.457 µM)
MIC90 [41]: 1 µg/mL (≈ 0.915 µM)
